Reference: ChEMBL document CHEMBL1649306, “Arylimidamide DB766, a potential chemotherapeutic candidate for Chagas' disease treatment” (Antimicrob Agents Chemother, 2010)
The source made the active and inactive calls. The rule behind the calls is not given here.

Assays:
Trypanosoma cruzi [1] = assay: Antitrypanosomal activity against Trypanosoma cruzi Y bloodstream forms after 2 hrs by light microscopy; type: functional, organism-based
In short: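 Bloodstream trypomastigotes from infected Swiss mice at peak parasitemia, 5.0 × 10^6 cells/ml in RPMI 1640 with 5% FBS. Exposed at 37°C to serial dilutions from 0 to 32 μM. Motile live parasites counted by light microscopy in a Neubauer chamber, then IC50 calculated.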

Trypanosoma cruzi [2] = assay: Antitrypanosomal activity against Trypanosoma cruzi Y bloodstream forms infected in Swiss-Webster mouse assessed as survival of mouse at 50 mg/kg/day, ip p administered 5 days postinfection for 10 consecutive days measured on day 120; type: functional, organism-based
In short: (§1)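 Male Swiss mice infected i.p. with 10^4 Y strain bloodstream forms. Given 0.2 ml i.p. at 5 and 8 dpi, or daily for 10 days from 5 dpi; reference drug given by gavage. Parasitemia measured by the Pizzi-Brener method, cumulative mortality checked daily to 120 dpi, n ≥ 6 per group.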

Trypanosoma cruzi [3] = assay: Antitrypanosomal activity against Trypanosoma cruzi Y bloodstream forms infected in Swiss-Webster mouse assessed as decrease in parasite load at 25 mg/kg/day, ip administered 8 days postinfection measured on day 2; type: functional; parameters: scale not given: the % may be the effect or the level left; details: route intraperitoneal; in short: as §1
Trypanosoma cruzi [4] = assay: Antitrypanosomal activity against Trypanosoma cruzi Y bloodstream forms infected in Swiss-Webster mouse assessed as reduction in parasite-induced weight loss in mouse at 100 mg/kg/day, po administered 5 days postinfection for 10 consecutive days measured on day 120; type: functional, organism-based
In short: (§2)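 Body weight of infected, treated mice followed from 0 to 120 dpi.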

Trypanosoma cruzi [5] = assay: Antitrypanosomal activity against Trypanosoma cruzi Y infected in Swiss-Webster mouse assessed as decrease in parasite load at 100 mg/kg/day, ip administered 5 days post-infection for 10 consecutive days measured on day 120; type: functional; details: route intraperitoneal; in short: as §1
Trypanosoma cruzi [6] = assay: Antitrypanosomal activity against Trypanosoma cruzi Y bloodstream forms infected in Swiss-Webster mouse assessed as decrease in parasite load at 50 mg/kg/day, ip administered 8 days postinfection measured on day 2; type: functional; parameters: scale not given: the % may be the effect or the level left; details: route intraperitoneal
In short: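 Two-day regimen in male Swiss mice infected i.p. with 10^4 Y-strain bloodstream forms: i.p. doses (0.2 ml) at 5 and 8 dpi. Circulating parasites quantified at the 8 dpi peak by Pizzi-Brener method; reduction versus infected untreated mice; n ≥ 6 per group.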

Trypanosoma cruzi [7] = assay: Antitrypanosomal activity against Trypanosoma cruzi Y bloodstream forms infected in Swiss-Webster mouse assessed as reduction in parasite-induced weight loss at 100 mg/kg/day, ip administered 5 days postinfection for 10 consecutive days measured after 120 days; type: functional, organism-based; in short: as §2
Mus musculus [8] = assay: Hepatotoxicity against Swiss-Webster mouse assessed as GPT at 100 mg/kg/day measured after 14 days postinfection; type: toxicity, organism-based; details: in vivo, 336 h
Mus musculus [9] = assay: Toxicity in male Swiss-Webster mouse assessed as weight loss at cumulative dose of 200 mg/kg, ip measured after 48 hrs; type: organism-based; parameters: dose 200 mg/kg, route intraperitoneal; details: in vivo
In short: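 Acute toxicity in 8–10-week-old Swiss Webster mice. i.p. injections every 2 h of 5, 15, 30, 50 and 100 mg/kg (cumulative 200 mg/kg) on day 1. Toxic and subtoxic signs inspected on days 2 and 3 per OECD guidelines; outcome read 48 h after injection.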

[10] = Cytotoxicity against Swiss-Webster mouse cardiomyocytes after 72 hrs by MTT assay; type: cell-based, Cardiomyocyte; details: read-out: LC50
In short: (§3)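 Primary embryonic cardiomyocytes from Swiss mice, uninfected, incubated 24 h or 72 h at 37°C, 5% CO2, with 0 to 96 μM in DMEM. MTT read at 490 nm; LC50 taken as concentration reducing viability by 50%; at least three experiments in duplicate.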

Trypanosoma cruzi [11] = assay: Antitrypanosomal activity against bloodstream forms of Trypanosoma cruzi Y infected in Swiss mouse cardiomyocytes assessed as parasite mitochondrial swelling at 10 ug/ml after 2 hrs by transmission electron microscopy; type: functional, organism-based
In short: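 Y-strain bloodstream trypomastigotes treated 2 to 24 h at 37°C. Fixed 60 min at 4°C in 2.5% glutaraldehyde in 0.1 M cacodylate, pH 7.2. Postfixed 1 h at 4°C in 1% OsO4 with 0.8% potassium ferricyanide. Acetone-dehydrated, Epon-embedded, sections stained with uranyl acetate and lead citrate, ultrastructure examined by TEM.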

Trypanosoma cruzi [12] = assay: Antitrypanosomal activity against Trypanosoma cruzi Columbian bloodstream forms infected in C3H mouse assessed as decrease in parasite load at 25 mg/kg/day, ip administered 21 days postinfection measured on day 44; type: functional; parameters: scale not given: the % may be the effect or the level left; details: route intraperitoneal
In short: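 C3H/He mice infected i.p. with 10^2 Colombian strain bloodstream forms. Treatment started at parasitemia onset (21 dpi) with daily doses for 10 treatments, 0.1 ml i.p. Parasitemia measured by the Pizzi-Brener method; n ≥ 6 parasitemic mice per group.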

Mus musculus [13] = assay: Cytotoxicity against Swiss-Webster mouse assessed as effect on creatine kinase at 100 mg/kg/day measured after 14 days postinfection; type: organism-based; details: in vivo, 336 h
Trypanosoma cruzi [14] = assay: Antitrypanosomal activity against Trypanosoma cruzi MS1523 epimastigotes after 24 hrs by light microscopy; type: functional, organism-based; details: MS1523, 24 h
In short: (§4)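 Epimastigotes from 5-day exponential cultures, 5 × 10^6 parasites/ml in LIT medium, incubated at 28°C up to 96 h with DB766 0 to 32 μM or Bz 0 to 250 μM. Counted daily in a Neubauer chamber. IC50 averaged from at least three determinations in duplicate.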

Trypanosoma cruzi [15] = assay: Antitrypanosomal activity against bloodstream forms of Trypanosoma cruzi Y after 24 hrs by light microscopy in presence of 50% mouse blood; type: functional, organism-based
In short: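 Bloodstream trypomastigotes kept at 4°C for 24 h in freshly isolated 50% mouse blood with serial dilutions (up to 32 μM). Motile live parasites counted in a Neubauer chamber by light microscopy; IC50 calculated as concentration reducing parasite number by 50%.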

Trypanosoma cruzi [16] = assay: Antitrypanosomal activity against Trypanosoma cruzi Y bloodstream forms infected in Swiss-Webster mouse assessed as survival of mouse at 25 mg/kg/day, ip administered 8 days postinfection measured on day 120; type: functional, organism-based; in short: as §1
Trypanosoma cruzi [17] = assay: Antitrypanosomal activity against Trypanosoma cruzi 875 epimastigotes after 24 hrs by light microscopy; type: functional, organism-based; details: Trypanosoma cruzi, 875, 24 h; in short: as §4
Trypanosoma cruzi [18] = assay: Antitrypanosomal activity against Trypanosoma cruzi Columbian bloodstream forms infected in C3H mouse assessed as decrease in parasite load at 50 mg/kg/day, ip p administered 5 days postinfection for 10 consecutive days measured after 120 days; type: functional, organism-based
Trypanosoma cruzi [19] = assay: Antitrypanosomal activity against Trypanosoma cruzi Y amastigotes infected in Swiss-Webster CM cells assessed as parasite DNA to host cell nucleus ratio at 10 ug/ml after 1 hr by fluorescence and transmission electron microscopy analysis; type: functional
Trypanosoma cruzi [20] = assay: Antitrypanosomal activity against Trypanosoma cruzi Columbian bloodstream forms infected in C3H mouse assessed as decrease in parasite load in 50 mg/kg/day, po administered 5 days postinfection for 10 consecutive days measured after 120 days; type: functional, organism-based
Mus musculus [21] = assay: Cardiotoxicity in […] mouse assessed as effect on heart rate level at 100 mg/kg/day, ip; type: toxicity, organism-based; parameters: route intraperitoneal; details: in vivo
In short: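 Colombian strain, 5 × 10³ bloodstream forms i.p. into male C3H/He mice; 100 mg/kg/day given i.p. or by gavage (0.1 ml) daily for 10 doses from parasitemia onset. Mice sedated with diazepam (20 mg/kg i.p.), supine; eight-lead ECG from subcutaneous limb needle electrodes plus precordial lead II. Signal-averaged ECG; heart rate as beats per minute.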

[22] = Cytotoxicity against Swiss-Webster mouse cardiomyocytes after 24 hrs by MTT assay; type: cell-based, Cardiomyocyte; details: read-out: LC50; in short: as §3

SMILES: CC(C)Oc1cc(NC(=N)c2ccccn2)ccc1-c1ccc(-c2ccc(NC(=N)c3ccccn3)cc2OC(C)C)o1
- IC50 (Trypanosoma cruzi [1]): 1140 nM
- Activity (Trypanosoma cruzi [2]): Active
- Activity (Trypanosoma cruzi [3]): 78%
- Activity (Trypanosoma cruzi [4]): Active
- inhibition in vivo at 100 mg/kg/day (Trypanosoma cruzi [5]): > 98%
- Activity (Trypanosoma cruzi [6]): 88%
- Activity (Trypanosoma cruzi [7]): Active
- Activity (Mus musculus [8]): Non-toxic
- Activity (Mus musculus [9]): 10%
- CC50 at 72 h [10]: 16400 nM
- Activity (Trypanosoma cruzi [11]): Active
- Activity (Trypanosoma cruzi [12]): 73%
- Activity (Mus musculus [13]): Non-toxic
- IC50 (Trypanosoma cruzi [14]): 170 nM
- IC90 (Trypanosoma cruzi [14]): 410 nM
- IC50 (Trypanosoma cruzi [15]): 710 nM
- Activity (Trypanosoma cruzi [16]): Active
- IC50 (Trypanosoma cruzi [17]): 60 nM
- IC90 (Trypanosoma cruzi [17]): 240 nM
- Activity (Trypanosoma cruzi [18]): Active
- Ratio (Trypanosoma cruzi [19]): 2.1
- Activity (Trypanosoma cruzi [20]): inactive
- Activity (Mus musculus [21]): Toxic
- CC50 at 24 h [22]: > 32000 nM
